According to ChEMBL document CHEMBL1148393, “SAR studies of dihydro-beta-agarofuran sesquiterpenes as inhibitors of the multidrug-resistance phenotype in a Leishmania tropica line overexpressing a P-glycoprotein-like transporter” (J Med Chem, 2004):

Legend:
[1] = system: Leishmania tropica; experiment: Percentage of growth inhibition of multidrug resistance Leishmania tropica Lines at 15 uM; type: functional
Summary of the method: (§1)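 Log-phase MDR promastigotes were plated at 3 × 10⁵ cells/well in RPMI 1640-modified medium with 20% FBS and 150 µM DNM. Sesquiterpenes (DMSO stocks diluted in medium) were added and cells kept 72 h at 28 °C. MTT was added for 4 h, formazan dissolved in 20% SDS and A540 read. Growth inhibition is relative to DNM-treated controls without modulator.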

[2] = system: Leishmania tropica; experiment: Percentage of growth inhibition of multidrug resistance Leishmania tropica Lines at 1 uM; type: functional; summary of the method: as §1
[3] = system: Leishmania tropica; experiment: Percentage of growth inhibition of multidrug resistance Leishmania tropica Lines at 3 uM; type: functional; summary of the method: as §1
[4] = system: Leishmania tropica; experiment: Percentage of growth inhibition of multidrug resistance Leishmania tropica Lines at 7 uM.; type: functional; summary of the method: as §1
[5] = system: Leishmania tropica; experiment: Percent growth inhibition of wild type Leishmania tropica at 1 uM; type: functional
Summary of the method: (§2)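 Intrinsic toxicity on the wild-type L. tropica LRC clone, with no DNM present. Log-phase promastigotes were plated at 3 × 10⁵ cells/well in RPMI 1640-modified medium with 20% FBS, with sesquiterpene diluted from DMSO stocks, for 72 h at 28 °C. MTT was added for 4 h, then 20% SDS, and A540 read. Percent growth inhibition is taken against untreated control absorbance.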

[6] = system: Leishmania tropica; experiment: Percentage of growth inhibition of wild type Leishmania tropica Lines at 3 uM; type: functional
Summary of the method: (§3)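 WT L. tropica LRC-strain promastigotes (log phase, RPMI 1640-modified medium + 20% heat-inactivated FBS, 28 °C) seeded at 3 × 10⁵ cells/well and exposed without DNM to sesquiterpenes diluted from DMSO stocks. After 72 h at 28 °C, MTT (5 mg/mL in PBS) was added for 4 h, formazan dissolved in 20% SDS, A540 read. Growth inhibition (%) calculated relative to untreated control absorbance.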

[7] = system: Leishmania tropica; experiment: Percentage of growth inhibition of wild type Leishmania tropica Lines at 7 uM; type: functional; summary of the method: as §3
[8] = system: Leishmania tropica; experiment: (§4) Percentage of growth inhibition of wild type Leishmania tropica lines at 15 uM; type: functional; summary of the method: as §3
[9] = system: Leishmania tropica; experiment: Percentage of growth inhibition of wild type Leishmania tropica Lines at 3 uM.; type: functional; summary of the method: as §2
[10] = system: Leishmania tropica; experiment: Percentage of growth inhibition of wild type Leishmania tropica Lines at 7 uM.; type: functional; summary of the method: as §2
[11] = system: Leishmania tropica; experiment: as §4; type: functional; summary of the method: as §2; remark: listed apart in the source
[12] = system: Leishmania tropica; experiment: Percentage of growth inhibition of multidrug resistance Leishmania tropica Lines at 1 uM.; type: functional; summary of the method: as §1
[13] = system: Leishmania tropica; experiment: Percentage of growth inhibition of multidrug resistance Leishmania tropica Lines at 3 uM.; type: functional; summary of the method: as §1
[14] = system: Leishmania tropica; experiment: Percentage of growth inhibition of multidrug resistance Leishmania tropica Lines at 7 uM; Value ranges from 0 to 6%; type: functional; summary of the method: as §1
[15] = system: Leishmania tropica; experiment: Ratio of IC50 of the multidrug resistance Leishmania tropica Line to that of IC50 of the wild type line at 15 uM; type: functional
Summary of the method: (§5)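 Resistance index is the DNM IC50 in the MDR L. tropica line divided by the DNM IC50 in the wild-type line. MDR IC50s were obtained with sesquiterpene at 7 or 15 µM. Growth was read by 72 h MTT assay at 28 °C. Data are from three independent experiments.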

[16] = system: Leishmania tropica; experiment: Ratio of IC50 of the multidrug resistance Leishmania tropica Line to that of IC50 of the wild type line at 7 uM; type: functional; summary of the method: as §5
[17] = system: Leishmania tropica; experiment: Concentration required to inhibit the growth of multidrug resistance Leishmania tropica Line in the presence of DNM at 15 uM; type: functional, organism-based
[18] = system: Leishmania tropica; experiment: Concentration required to inhibit the growth of multidrug resistance Leishmania tropica Line in the presence of DNM at 7 uM; type: functional, organism-based

Row | SMILES | inhibition at 15 µM [1] | inhibition at 1 µM [2] | inhibition at 3 µM [3] | inhibition at 7 µM [4] | inhibition at 1 µM [5] | inhibition at 3 µM [6] | inhibition at 7 µM [7] | inhibition at 15 µM [8] | inhibition at 3 µM [9] | inhibition at 7 µM [10] | inhibition at 15 µM [11] | inhibition at 1 µM [12] | inhibition at 3 µM [13] | inhibition at 7 µM [14] | RI [15] | RI [16] | IC50 [17] | IC50 [18]
1 | CC(=O)O[C@H]1[C@@H](OC(=O)c2ccco2)C[C@](C)(O)C23OC(C)(C)C(C[C@H](OC(=O)c4ccco4)[C@]12C)[C@H]3OC(=O)c1ccco1 (some centres not stated) | 93.5% | 10% | 52.9% | 86.2% | < 6% | 13.8% | 18.1% | 23.4% | – | – | – | – | – | – | – | – | – | –
2 | CC(=O)O[C@H]1C[C@](C)(O)C23OC(C)(C)C(C[C@H](OC(=O)c4ccco4)[C@]2(C)[C@H]1OC(C)=O)[C@H]3OC(=O)C(C)(C)C (some centres not stated) | 96.7% | 18.1% | 44.5% | 82.5% | < 6% | – | – | – | < 6% | < 6% | < 6% | – | – | – | – | – | – | –
3 | CC(=O)O[C@H]1C[C@](C)(O)C23OC(C)(C)C(C[C@H](OC(=O)c4ccco4)[C@]2(C)[C@H]1OC(C)=O)[C@H]3OC(=O)c1ccc([N+](=O)[O-])cc1 (some centres not stated) | 59.5% | – | – | 15.5% | < 6% | – | – | – | < 6% | < 6% | < 6% | < 6% | 6% | – | – | – | – | –
4 | CC(=O)O[C@H]1[C@@H](OC(=O)c2ccccc2)C[C@](C)(O)C23OC(C)(C)C(C[C@H](OC(=O)c4ccco4)[C@]12C)[C@H]3OC(=O)C(F)(F)F (some centres not stated) | 36.9% | – | – | 9.7% | < 6% | – | – | – | < 6% | < 6% | < 6% | < 6% | < 6% | – | – | – | – | –
5 | CCCCCCCCCCCC(=O)O[C@@H]1C2C[C@H](OC(=O)c3ccco3)[C@]3(C)[C@@H](OC(C)=O)[C@@H](OC(=O)c4ccccc4)C[C@](C)(O)C13OC2(C)C (some centres not stated) | 9.2% | – | – | – | < 6% | – | – | – | < 6% | < 6% | < 6% | < 6% | 6% | 6% | – | – | – | –
6 | CC(=O)OC[C@]12[C@@H](OC(=O)c3ccccc3)CC3[C@@H](OC(=O)c4ccccc4)C1(OC3(C)C)[C@@](C)(O)C[C@H](OC(C)=O)[C@@H]2OC(C)=O (some centres not stated) | 90.9% | 18% | 77.5% | 89.9% | < 6% | 6.9% | 11% | 15.2% | – | – | – | – | – | – | 5.2 | 10.2 | 20 µM | 39 µM
7 | CC(=O)OC[C@]12[C@@H](OC(=O)c3ccco3)CC3[C@@H](OC(=O)c4ccco4)C1(OC3(C)C)[C@@](C)(O)C[C@H](OC(C)=O)[C@@H]2OC(C)=O (some centres not stated) | 94.3% | 25.7% | 79.6% | 89.5% | < 6% | – | – | 7.2% | < 6% | < 6% | – | – | – | – | 2.9 | 8.7 | 11 µM | 33.3 µM
8 | CC(=O)O[C@H]1[C@@H](O)C[C@](C)(O)C23OC(C)(C)C(C[C@H](OC(=O)c4ccco4)[C@]12C)[C@H]3OC(=O)c1ccco1 (some centres not stated) | 28.7% | – | – | 9.1% | < 6% | – | – | – | < 6% | < 6% | < 6% | < 6% | 6% | – | – | – | – | –
9 | CC(=O)O[C@H]1C[C@](C)(O)C23OC(C)(C)C(C[C@H](OC(=O)c4ccco4)[C@]2(C)[C@H]1OC(C)=O)[C@H]3OC(=O)c1ccco1 (some centres not stated) | 94.4% | 24.5% | 83.5% | 90.9% | < 6% | – | 9.7% | 15.2% | < 6% | – | – | – | – | – | 2.3 | 7.8 | 9 µM | 30 µM
10 | CC(=O)O[C@H]1C[C@](C)(O)C23OC(C)(C)C(C[C@H](OC(=O)c4ccco4)[C@]2(C)[C@H]1OC(C)=O)[C@H]3OC(C)=O (some centres not stated) | 50.6% | – | – | 17.1% | < 6% | – | – | – | < 6% | < 6% | < 6% | < 6% | < 6% | – | – | – | – | –
